We go through 3 compounds from article PMC9060504 (Proceedings of the National Academy of Sciences of the …, 2022).

Series [1] has as its target T1, STIM1 together with Orai3 (Homo sapiens, UniProt Q9BRQ5). The note with it: cited from earlier work.
The target in series [2] is Orai1 V102A (Homo sapiens, UniProt Q96D31, V102A). Briefly: Current recording, constitutively open Orai1 V102A mutant. It is filed as cell-based. The note with it: 10 μM. In outline: (§1)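 Whole-cell currents were recorded from cells expressing the Orai1 mutant or the chimera (the chimera with STIM1). Cells were superfused with extracellular solution containing 10 mM Ca2+, with or without 10 μM test compound or 10 μM La3+. During recording, cells were kept dark or illuminated at the indicated wavelengths. Time courses and I-V plots were collected.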

The target in series [3] is T2, Orai3 (Homo sapiens, UniProt Q9BRQ5). In words: Current recording, HEK293 cells expressing Orai3 alone. It is filed as cell-based. Particulars: 100 μM, with or without 360 nm light.
The target in series [4] is STIM1 (Homo sapiens, UniProt Q13586). Briefly: TIRFM of STIM1 clustering at ER–PM junctions. Type of series: cell-based. Particulars: 100 μM, after ER Ca2+ depletion with TG. In short, it runs like this: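 TIRFM used a 100× (N.A. 1.49) objective. STIM1-mCherry cells were held in zero-Ca2+ solution with 400 nM thapsigargin for 10 min, then received 100 μM test compound and were imaged before and 20 min after. Orai1-EGFP/STIM1-mCherry cells were preincubated with 100 μM compound in zero Ca2+ and imaged before and 10 min after adding 400 nM thapsigargin.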

In series [5] the test system is capsaicin-induced nocifensive behavior. In words: Capsaicin-induced forelimb eye wiping test. Type of series: in vivo, mouse. In short, it runs like this:
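Male C57BL/6JOLAHSD mice (3–4 wk, 5–6 per group) were handled for 2 d and habituated to the cage for 10 min. A 10-μL drop went to the right eye: vehicle (0.1% ethanol in SES), 1 μM capsaicin, 100 μM test compound, or capsaicin plus compound. Forelimb wipes were counted for 5 min, starting 5 min after dosing. Where used, 365 nm light (16 mW/cm², 3 cm, 60 s) was given and counting began 5 min later. Light alone was also tested.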

In series [6] the target is T3, Orai1 (Homo sapiens, UniProt Q96D31). In words: Ca2+ imaging of SOCE, Orai TKO HEK293 cells expressing STIM1 and Orai1. Type of series: cell-based. The note with it: 100 μM, dark.
Target sequence in this assay (Q96D31 whole entry): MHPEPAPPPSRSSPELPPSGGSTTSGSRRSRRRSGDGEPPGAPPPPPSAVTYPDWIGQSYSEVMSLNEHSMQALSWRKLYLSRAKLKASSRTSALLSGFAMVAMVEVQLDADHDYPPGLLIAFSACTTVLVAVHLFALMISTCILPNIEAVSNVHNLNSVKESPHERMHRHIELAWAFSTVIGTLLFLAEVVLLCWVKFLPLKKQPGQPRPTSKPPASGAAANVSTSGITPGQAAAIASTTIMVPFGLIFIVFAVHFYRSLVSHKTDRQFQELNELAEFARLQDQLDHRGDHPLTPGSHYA
Target sequence in this assay (Q13586 23-685 partner): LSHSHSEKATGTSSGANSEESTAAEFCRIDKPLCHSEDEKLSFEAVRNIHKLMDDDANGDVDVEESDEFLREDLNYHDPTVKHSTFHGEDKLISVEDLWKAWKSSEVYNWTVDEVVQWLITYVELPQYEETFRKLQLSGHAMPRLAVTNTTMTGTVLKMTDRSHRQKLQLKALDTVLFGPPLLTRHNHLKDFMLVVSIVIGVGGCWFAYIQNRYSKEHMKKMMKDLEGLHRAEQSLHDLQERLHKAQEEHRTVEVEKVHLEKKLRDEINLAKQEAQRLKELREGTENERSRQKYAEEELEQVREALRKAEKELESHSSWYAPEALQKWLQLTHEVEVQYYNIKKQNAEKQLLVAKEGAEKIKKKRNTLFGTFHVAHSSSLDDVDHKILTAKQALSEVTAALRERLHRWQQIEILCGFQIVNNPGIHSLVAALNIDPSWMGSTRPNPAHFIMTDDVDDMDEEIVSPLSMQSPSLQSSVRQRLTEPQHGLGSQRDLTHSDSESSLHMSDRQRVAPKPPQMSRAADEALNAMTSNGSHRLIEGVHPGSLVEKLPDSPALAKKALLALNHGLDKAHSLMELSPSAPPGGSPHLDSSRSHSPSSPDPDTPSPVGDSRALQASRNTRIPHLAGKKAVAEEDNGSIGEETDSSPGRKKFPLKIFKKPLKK
Series [7] concerns SOCE in HEK293 cells. In words: Ca2+ imaging of SOCE in HEK293 cells. Type of series: cell-based. The note with it: 100 μM, 1 mM Ca2+, TG.
The test system of series [8] is NFAT transcription in Jurkat NFAT-P/Luciferase (JNL) cells. Briefly: NFAT-dependent luciferase assay in JNL cells. It is filed as cell-based, human. The note with it: 100 μM.
Series [9] in a line: Trans:cis isomer ratio by 1H NMR. Type of series: physicochemical.
In series [10] the test system is SOCE in TG neurons. Briefly: Ca2+ imaging of SOCE in cultured trigeminal ganglion neurons. It is filed as cell-based, mouse. Particulars: 100 μM. In outline: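 Mouse trigeminal ganglion neurons were acutely dissociated, cultured and loaded with Cal-590. They were held for 10 min in Ca2+-free solution with 1 μM thapsigargin, with or without 100 μM test compound. SOCE was then induced by superfusion with 0.5 mM Ca2+, without or with 360 nm illumination. Fluorescence time courses came from n = 71 to 179 cells per group.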

In series [11] the target is STIM1 and Orai1 (CRAC channel) (Homo sapiens, UniProt Q96D31). In words: Whole-cell patch-clamp CRAC current in HEK293 cells expressing STIM1 and Orai1. It is filed as cell-based. (In general: The patch-clamp technique gives a direct electrical read-out from membranes.)
Series [12] in a line: Photostability under repeated illumination. The note with it: eight cycles 365/520 nm, 1% DMSO in PBS. It is filed as physicochemical. In short, it runs like this: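 Test compound at 26 μM in 1% DMSO/PBS was exposed to eight cycles of alternating 5-min 365 nm and 520 nm LED illumination. Absorbance at 329 nm was recorded throughout.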
Series [13] deals with Orai1 P245L (Homo sapiens, UniProt Q96D31, P245L). In words: Current recording, constitutively open Orai1 P245L mutant. It is filed as cell-based. The note with it: 10 μM. In short, it runs like this:
as §1

The target of series [14] is T3, Orai1. It is filed as cell-based. Particulars: Orai1 alone, 100 μM, with or without 360 nm light.
Target sequence in this assay (Q96D31 whole entry): as the sequence (Q96D31 whole entry) above
Series [15] deals with Orai2 (Homo sapiens, UniProt Q96SN7). Briefly: Ca2+ imaging of SOCE, Orai TKO HEK293 cells expressing STIM1 and Orai2. It is filed as cell-based. Particulars: 100 μM, dark.
Series [16] concerns the target T2, Orai3. Briefly: Ca2+ imaging of SOCE, Orai TKO HEK293 cells expressing STIM1 and Orai3. Type of series: cell-based. The note with it: 100 μM, dark.
Series [17] deals with InsP3R. In words: Ca2+ imaging of IP3-mediated ER Ca2+ release in STIM DKO cells. It is filed as cell-based. The note with it: 100 μM. In outline: (§2)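 Cells were loaded with 5 μM Cal-590 in Ringer's solution for 60 min, excited at 560 nm, and imaged every 3 or 10 s. Each experiment recorded 10 to 97 cells, and their responses were averaged. The Ca2+ change after activating each transport mechanism with 100 μM test compound present was normalized to the change in DMSO-treated control cells.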

In series [18] the test system is EMT6-GFP murine breast cancer cells. Briefly: Pulmonary metastatic assay. Type of series: in vivo, mouse. In short, it runs like this:
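EMT6-GFP cells were treated for 1 h with 1% DMSO or 200 µM test compound, with or without 10 s of 365 nm light (16 mW/cm²) at 0, 30 and 60 min. They were then washed and injected into the tail vein of 8-wk BALB/c mice (5 × 10⁴ cells). After 20 min, lungs were perfused, agarose-inflated and cut into 1–2 mm slices. Slices were cultured 7 d at 37 °C, and GFP⁺ colonies counted (3 slices/mouse, 5 mice/group). GFP⁺ cell percentage was then measured by flow cytometry.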

For series [19], the system named is O1N–O3C chimeric Orai channel. Briefly: Current recording, STIM1 with chimeric O1N–O3C channel. Type of series: cell-based. Particulars: 10 μM. In outline:
as §1

The target in series [20] is TRPV1 (Homo sapiens, UniProt Q8NER1). In words: Ca2+ imaging of TRPV1-mediated Ca2+ influx in STIM DKO cells. It is filed as cell-based. Particulars: 100 μM. In outline: as §2
The target in series [21] is TRPC3 (Homo sapiens, UniProt Q13507). In words: Ca2+ imaging of TRPC3-mediated Ca2+ influx in STIM DKO cells. It is filed as cell-based. Particulars: 100 μM. In outline: as §2
In series [22] the target is T1, STIM1 together with Orai3. Briefly: Whole-cell patch-clamp CRAC current in cells coexpressing STIM1 and Orai3. It is filed as cell-based.
In series [23] the target is STIM1 together with Orai2 (Homo sapiens, UniProt Q96SN7). In words: Whole-cell patch-clamp CRAC current in cells coexpressing STIM1 and Orai2. Type of series: cell-based.
The target of series [24] is TRPC6 (Homo sapiens, UniProt Q9Y210). Briefly: Ca2+ imaging of TRPC6-mediated Ca2+ influx in STIM DKO cells. It is filed as cell-based. The note with it: 100 μM. In short, it runs like this: as §2
In series [25] the target is NCX1 (Homo sapiens, UniProt P32418). In words: Ca2+ imaging of reverse Na+/Ca2+ exchange in cells overexpressing NCX1. It is filed as cell-based. In short, it runs like this:
as §2

The subject of series [26] is O3N–O1C chimeric Orai channel. In words: Current recording, STIM1 with chimeric O3N–O1C channel. Type of series: cell-based. Particulars: 10 μM. In short, it runs like this:
as §1

Setting [27] is: cells treated with 200 μM, no illumination.

STIM1 and Orai1 (CRAC channel), sequence (Q96D31 whole entry): as above
STIM1 and Orai1 (CRAC channel), sequence (Q13586 23-685 partner): as the sequence (Q13586 23-685 partner) above
TRPV1, sequence (Q8NER1 whole entry, species assumed): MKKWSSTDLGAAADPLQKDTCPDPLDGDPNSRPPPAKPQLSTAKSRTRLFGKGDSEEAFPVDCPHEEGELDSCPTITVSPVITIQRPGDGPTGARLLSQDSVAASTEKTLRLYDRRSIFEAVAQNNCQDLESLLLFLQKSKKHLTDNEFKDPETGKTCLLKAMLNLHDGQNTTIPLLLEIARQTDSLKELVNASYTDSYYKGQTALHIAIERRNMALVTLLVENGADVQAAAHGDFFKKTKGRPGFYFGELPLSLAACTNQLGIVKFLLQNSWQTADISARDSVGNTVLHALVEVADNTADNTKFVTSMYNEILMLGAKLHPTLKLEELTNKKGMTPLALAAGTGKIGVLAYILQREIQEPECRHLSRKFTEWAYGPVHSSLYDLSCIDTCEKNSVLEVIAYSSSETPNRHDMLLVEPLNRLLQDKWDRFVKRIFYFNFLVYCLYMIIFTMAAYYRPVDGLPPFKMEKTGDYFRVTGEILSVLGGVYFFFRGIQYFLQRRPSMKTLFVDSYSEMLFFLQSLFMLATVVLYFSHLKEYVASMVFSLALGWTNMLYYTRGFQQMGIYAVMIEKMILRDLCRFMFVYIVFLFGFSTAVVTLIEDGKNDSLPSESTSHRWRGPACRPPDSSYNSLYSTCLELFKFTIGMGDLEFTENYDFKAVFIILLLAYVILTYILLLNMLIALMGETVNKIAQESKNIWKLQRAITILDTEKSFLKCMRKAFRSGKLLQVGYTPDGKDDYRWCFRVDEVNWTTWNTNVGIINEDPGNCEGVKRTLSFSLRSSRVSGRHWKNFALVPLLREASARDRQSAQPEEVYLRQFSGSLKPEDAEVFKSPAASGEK
Orai2, sequence (Q96SN7 whole entry): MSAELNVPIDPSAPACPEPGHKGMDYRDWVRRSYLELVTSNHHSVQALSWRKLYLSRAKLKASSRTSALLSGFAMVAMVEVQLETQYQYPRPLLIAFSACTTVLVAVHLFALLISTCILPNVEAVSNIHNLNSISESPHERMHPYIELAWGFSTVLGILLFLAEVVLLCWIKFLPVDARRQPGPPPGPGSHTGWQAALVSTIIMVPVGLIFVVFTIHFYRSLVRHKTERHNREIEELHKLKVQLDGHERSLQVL
STIM1 together with Orai2, sequence (Q96SN7 whole entry): as above
NCX1, sequence (P32418 36-973): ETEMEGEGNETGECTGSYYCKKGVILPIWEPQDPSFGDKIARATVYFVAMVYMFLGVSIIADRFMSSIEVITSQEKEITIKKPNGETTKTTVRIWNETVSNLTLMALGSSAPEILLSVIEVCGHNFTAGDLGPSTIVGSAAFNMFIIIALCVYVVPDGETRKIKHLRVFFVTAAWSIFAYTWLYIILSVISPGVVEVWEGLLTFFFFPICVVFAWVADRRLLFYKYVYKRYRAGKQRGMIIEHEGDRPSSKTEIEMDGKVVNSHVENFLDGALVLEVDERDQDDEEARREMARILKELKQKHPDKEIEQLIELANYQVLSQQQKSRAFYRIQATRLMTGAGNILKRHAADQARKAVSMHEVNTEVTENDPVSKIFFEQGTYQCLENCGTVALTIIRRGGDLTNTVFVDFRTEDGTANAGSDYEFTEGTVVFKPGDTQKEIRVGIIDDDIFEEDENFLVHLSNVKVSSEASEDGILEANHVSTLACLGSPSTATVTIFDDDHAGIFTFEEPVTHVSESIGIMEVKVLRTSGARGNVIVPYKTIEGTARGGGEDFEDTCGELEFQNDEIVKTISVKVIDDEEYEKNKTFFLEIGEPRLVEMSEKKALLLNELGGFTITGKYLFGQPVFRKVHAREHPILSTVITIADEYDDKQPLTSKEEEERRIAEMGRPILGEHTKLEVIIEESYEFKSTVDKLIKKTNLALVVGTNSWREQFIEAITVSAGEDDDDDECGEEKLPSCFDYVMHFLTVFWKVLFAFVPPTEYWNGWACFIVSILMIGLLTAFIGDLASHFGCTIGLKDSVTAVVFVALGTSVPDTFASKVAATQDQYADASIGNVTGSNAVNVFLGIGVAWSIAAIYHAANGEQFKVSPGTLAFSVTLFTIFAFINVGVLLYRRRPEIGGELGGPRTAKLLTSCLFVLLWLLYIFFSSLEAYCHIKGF
Orai1 V102A, sequence (Q96D31 whole entry V102A, the tested form may be a part): as the sequence (Q96D31 whole entry) above, with V102A counted along it
TRPC3, sequence (Q13507 whole entry, species assumed): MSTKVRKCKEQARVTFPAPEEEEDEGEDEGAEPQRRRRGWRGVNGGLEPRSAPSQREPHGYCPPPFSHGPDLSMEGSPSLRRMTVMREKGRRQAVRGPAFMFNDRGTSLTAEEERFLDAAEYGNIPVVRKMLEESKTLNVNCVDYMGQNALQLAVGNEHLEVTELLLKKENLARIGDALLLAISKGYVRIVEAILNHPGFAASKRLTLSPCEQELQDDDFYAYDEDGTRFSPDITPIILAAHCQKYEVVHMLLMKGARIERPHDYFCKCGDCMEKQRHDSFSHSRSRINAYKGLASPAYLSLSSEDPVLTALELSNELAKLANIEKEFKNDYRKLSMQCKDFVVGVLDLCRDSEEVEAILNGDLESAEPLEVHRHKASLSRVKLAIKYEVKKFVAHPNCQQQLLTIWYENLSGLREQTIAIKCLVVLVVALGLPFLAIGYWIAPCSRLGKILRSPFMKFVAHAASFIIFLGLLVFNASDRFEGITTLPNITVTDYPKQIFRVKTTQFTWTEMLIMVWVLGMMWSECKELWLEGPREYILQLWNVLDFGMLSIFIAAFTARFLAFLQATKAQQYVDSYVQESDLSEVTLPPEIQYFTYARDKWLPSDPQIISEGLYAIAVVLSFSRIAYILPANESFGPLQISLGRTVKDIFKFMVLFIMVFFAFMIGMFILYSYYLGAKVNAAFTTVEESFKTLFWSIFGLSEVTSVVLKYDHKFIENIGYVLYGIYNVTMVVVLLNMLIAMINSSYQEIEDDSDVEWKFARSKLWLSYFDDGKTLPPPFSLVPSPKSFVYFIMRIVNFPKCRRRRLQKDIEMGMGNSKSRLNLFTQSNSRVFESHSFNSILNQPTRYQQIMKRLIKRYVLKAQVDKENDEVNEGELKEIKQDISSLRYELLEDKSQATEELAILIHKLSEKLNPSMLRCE
STIM1, sequence (Q13586 23-685, species assumed): as the sequence (Q13586 23-685 partner) above
Orai1 P245L, sequence (Q96D31 whole entry P245L): as the sequence (Q96D31 whole entry) above, with P245L counted along it

For `O=C(Nc1ccn(Cc2ccc(O)cc2C(F)(F)F)n1)c1c(F)cccc1F` [GSK7975A], the “Sensitivity of Orai3 current” value in series [1] is “sensitive”.
With `O=C(Nc1ccn(Cc2ccccc2Oc2ccccc2)n1)c1c(F)cccc1F` [GSK5503A], the “Sensitivity of Orai3 current” value in series [1] is on record as “sensitive”.
In general, Ki refers to the dissociation constant of the complex between target and ligand, obtained from inhibition or displacement. Low readings indicate a stronger hold on the target, high ones a looser hold on the target. As a reminder, the inhibition is the percentage by which the read-out fell short of the control. Take `OB(O)c1ccc(/N=N/c2ccccc2)cc1` [LOCI-1]: the “Effect on Orai1 V102A current” value in series [2] is recorded as “negligible effect”. Moreover, the “Current change on application” value in series [3] and in series [14] was “did not induce a notable current change” each time. Further, the “Effect on clustering of STIM1 in puncta at ER–PM junctions” value in [4] is given as “did not affect”. In addition, the “Eye wiping response, applied alone” value in [5] (100 μM alone, topical to eye) was “neither LOCI-1 nor 365 nm light elicits an appreciable nocifensive behavior”. Also, the “Inhibitory effect on eye wiping after a pulse of 365 nm light” value in series [5] (100 μM with 1 μM capsaicin, 365 nm 60 s) is recorded as “fully reversed”. Moreover, the “Eye wiping response, cotreatment with capsaicin” value in series [5] (100 μM with 1 μM capsaicin, topical to eye, vs capsaicin alone) is recorded as “significantly lower responses”. Further, the “Effect on SOCE mediated by Orai1” value in series [6] is reported as “strongly inhibits”. In [7], the “Effect on SOCE” value is listed as “inhibited”. In series [8] (16 h, in the dark), the “Inhibition of NFAT transcription” value was “more than 80%”. In series [8] (two pulses of 365 nm light), the “NFAT transcription after 365 nm light” value is “fully restore transcription to control levels”. Besides, in [9], the “Trans isomer content, dark-adapted” value was found to be 94%. In addition, the “Effect on SOCE in TG neurons” value in [10] was “inhibited”. The “Control of channel activity when infused into the cytosol via the patch pipette” value in series [11] (0.5 mM in pipette solution) is reported as “failed to do so”. The Ki in series [11] (Ki, dose-inhibition analysis, HEK293 STIM1+Orai1, LOCI-1 n = 3, LOCI-2 n = 4) turned out to be 5.5 ± 0.26 µM; in series [22], 131 ± 24 µM; in [23] it was 15.5 ± 1.8 µM. In addition, the “Restoration of inhibited current by 360 nm light” value in series [11] (LOCI-1 10 μM, LOCI-2 10 μM, 2-APB 100 μM) is given as “fully restored”. Moreover, in series [12], the “Photofatigue on repeated illumination” value is listed as “without significant photofatigue”. For the same compound, in [13], the “Effect on Orai1 P245L current” value was “strongly inhibited”. In [15], the “Effect on SOCE mediated by Orai2” value was “strongly inhibits”. In series [16], the “Effect on SOCE mediated by Orai3” value was “not”. Also, in [17], the “Effect on IP3-mediated Ca2+ release” value is “did not affect”. For the same compound, the “GFP-positive cancer cells in lung tissue” value in [18] (cells treated with 200 μM and 365 nm illumination) is listed as ~1.3%; in series [18] (setting [27]), ~0.65%. Also, the “Number of metastatic colonies vs DMSO” value in series [18] (setting [27]) is listed as “significantly fewer metastatic colonies”. The “Effect on O1N–O3C channel current” value in series [19] is listed as “strongly inhibited”. In addition, in series [20], the “Effect on TRPV1-mediated Ca2+ influx” value is listed as “did not affect”. For the same compound, the “TRPV1 activity in presence of cis or trans conformations” value in [20] (HEK293 STIM DKO cells expressing TRPV1) is “unchanged”. Also, the “Effect on TRPC3-mediated Ca2+ influx” value in [21] was “did not affect”. Further, the inhibition at 100 µM in series [22] (read-out: Average inhibition of Orai3 activity) is ~35%. For the same compound, in series [24], the “Effect on TRPC6-mediated Ca2+ influx” value was “did not affect”. Further, the “Effect on sodium–calcium exchange activity” value in series [25] is “did not inhibit”. The “Effect on O3N–O1C channel current” value in series [26] is “small and inconsistent effect”.
